Among the data in ChEMBL document CHEMBL3414543, “Novel series of benzoquinones with high potency against 5-lipoxygenase in human polymorphonuclear leukocytes” (Eur J Med Chem, 2015) are IC50 and Activity values, retold here.

A value given as a limit tells only on which side of the number the result lay.

One may read the IC50 as the concentration at which inhibition is half-maximal.

Test [1] concerns the target T1, Polyunsaturated fatty acid 5-lipoxygenase (Homo sapiens, UniProt P09917).
T1 sequence (P09917 whole entry): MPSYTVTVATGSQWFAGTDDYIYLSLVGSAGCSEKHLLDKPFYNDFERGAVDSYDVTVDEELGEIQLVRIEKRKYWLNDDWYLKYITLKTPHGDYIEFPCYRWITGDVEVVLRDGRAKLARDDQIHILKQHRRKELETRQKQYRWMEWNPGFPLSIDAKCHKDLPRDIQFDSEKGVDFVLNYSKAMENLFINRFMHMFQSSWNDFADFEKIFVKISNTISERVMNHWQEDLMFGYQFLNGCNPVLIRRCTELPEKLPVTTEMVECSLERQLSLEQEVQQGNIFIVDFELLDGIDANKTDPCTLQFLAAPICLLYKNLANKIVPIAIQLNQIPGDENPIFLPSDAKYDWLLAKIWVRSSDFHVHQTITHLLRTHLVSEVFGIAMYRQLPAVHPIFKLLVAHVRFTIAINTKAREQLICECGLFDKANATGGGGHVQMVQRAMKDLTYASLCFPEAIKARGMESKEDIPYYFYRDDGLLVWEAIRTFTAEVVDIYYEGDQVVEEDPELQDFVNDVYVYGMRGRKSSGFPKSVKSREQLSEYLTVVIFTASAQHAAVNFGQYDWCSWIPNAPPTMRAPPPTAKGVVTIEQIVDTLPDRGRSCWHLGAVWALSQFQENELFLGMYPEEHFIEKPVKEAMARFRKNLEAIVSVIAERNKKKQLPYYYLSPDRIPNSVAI
Description: Inhibition of human recombinant 5-LOX expressed in Escherichia coli BL21 incubated for 10 mins in presence of arachidonic acid by RP-HPLC based cell-free assay. The gist of the method:
(§1)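 Recombinant human 5-LO, semi-purified from a 40,000 × g lysate supernatant on ATP-agarose, diluted in ice-cold PBS with 1 mM EDTA and 1 mM ATP. Preincubated 10 min at 4 °C with compound or 0.1% DMSO, warmed 30 s at 37 °C, then started with 2 mM CaCl₂ plus 20 µM AA. Reaction 10 min at 37 °C, stopped with cold methanol, products by RP-HPLC. IC₅₀ from 4–5 concentrations.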

Test [2] has as its target T1, Polyunsaturated fatty acid 5-lipoxygenase. Description: Inhibition of 5-LOX in A23187-stimulated human blood PMNL assessed as reduction in lipoxygenase products formation pre-incubated for 15 mins followed by stimulation with A23187 for 10 mins by RP-HPLC based cell based assay. The gist of the method:
(§2)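 Human PMNL (5 × 10⁶ in 1 ml PBS pH 7.4, 1 mg/ml glucose, 1 mM CaCl₂), preincubated 15 min at 37 °C with compound or 0.1% DMSO, then stimulated 10 min at 37 °C with A23187, with or without AA. 5-LO products measured. Values are mean ± S.E. of 3–4 independent experiments. IC₅₀ read graphically from 4–5 concentrations.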

The target in test [3] is T2, Polyunsaturated fatty acid 5-lipoxygenase (Homo sapiens) (UniProt P09917).
T2 sequence (whole entry): T1 sequence (P09917 whole entry)
Description: Inhibition of human recombinant 5-LOX expressed in Escherichia coli BL21 assessed as remaining activity at 10 uM incubated for 10 mins in presence of arachidonic acid by RP-HPLC based cell-free assay. Put shortly: as §1

Test [4] deals with T3, Polyunsaturated fatty acid lipoxygenase ALOX15 (Homo sapiens) (UniProt P16050).
T3 sequence (whole entry): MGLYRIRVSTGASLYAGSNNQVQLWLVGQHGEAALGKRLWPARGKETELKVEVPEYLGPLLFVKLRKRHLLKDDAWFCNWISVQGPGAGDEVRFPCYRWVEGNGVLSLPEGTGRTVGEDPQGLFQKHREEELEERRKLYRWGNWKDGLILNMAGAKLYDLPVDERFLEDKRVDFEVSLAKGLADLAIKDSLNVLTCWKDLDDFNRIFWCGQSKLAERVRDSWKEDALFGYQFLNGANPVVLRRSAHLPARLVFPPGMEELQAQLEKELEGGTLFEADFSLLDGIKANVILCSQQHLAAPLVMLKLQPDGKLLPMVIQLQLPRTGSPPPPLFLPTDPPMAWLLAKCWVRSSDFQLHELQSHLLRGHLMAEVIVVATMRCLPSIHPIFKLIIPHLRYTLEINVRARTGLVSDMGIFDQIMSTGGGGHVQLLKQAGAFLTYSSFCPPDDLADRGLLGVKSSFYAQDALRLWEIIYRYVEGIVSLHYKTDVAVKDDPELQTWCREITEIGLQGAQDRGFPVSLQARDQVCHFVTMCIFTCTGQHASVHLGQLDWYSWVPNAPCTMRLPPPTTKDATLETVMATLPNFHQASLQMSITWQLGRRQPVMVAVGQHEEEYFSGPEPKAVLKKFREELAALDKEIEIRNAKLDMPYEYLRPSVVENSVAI
The test is described as follows: Inhibition of 15-LOX-1 in human blood PMNL assessed as remaining activity by measuring 15-HETE synthesis at 10 uM. The gist of the method:
(§3)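 PMNL isolated from heparinized blood of fasted healthy donors by dextran sedimentation and Nycoprep centrifugation, with hypotonic lysis of erythrocytes. Cells at 5 × 10⁶ in 1 ml PBS pH 7.4 with 1 mg/ml glucose and 1 mM CaCl₂, preincubated 15 min at 37 °C with compound or 0.1% DMSO vehicle, then stimulated 10 min at 37 °C. 12-HETE or 15-HETE formation measured.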

In test [5] the target is T4, Polyunsaturated fatty acid lipoxygenase ALOX12 (Homo sapiens) (UniProt P18054).
T4 sequence (whole entry): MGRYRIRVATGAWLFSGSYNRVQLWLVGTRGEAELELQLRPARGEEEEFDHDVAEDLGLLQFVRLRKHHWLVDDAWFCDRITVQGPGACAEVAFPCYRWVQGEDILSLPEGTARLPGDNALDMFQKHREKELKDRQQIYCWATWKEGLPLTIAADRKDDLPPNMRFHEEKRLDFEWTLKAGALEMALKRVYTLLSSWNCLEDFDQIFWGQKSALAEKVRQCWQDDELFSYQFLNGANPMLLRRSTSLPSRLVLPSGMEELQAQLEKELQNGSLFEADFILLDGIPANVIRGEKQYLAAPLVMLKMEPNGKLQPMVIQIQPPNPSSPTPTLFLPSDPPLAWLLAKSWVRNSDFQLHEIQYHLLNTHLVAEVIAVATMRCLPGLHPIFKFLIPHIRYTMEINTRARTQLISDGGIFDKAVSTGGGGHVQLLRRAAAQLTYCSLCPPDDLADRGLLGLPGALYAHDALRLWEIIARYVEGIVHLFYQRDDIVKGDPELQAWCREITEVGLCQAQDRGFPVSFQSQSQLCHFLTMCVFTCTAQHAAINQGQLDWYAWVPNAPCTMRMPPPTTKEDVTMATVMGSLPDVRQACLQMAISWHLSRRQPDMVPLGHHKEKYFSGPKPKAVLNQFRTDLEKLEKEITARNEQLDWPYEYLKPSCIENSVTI
Description: Inhibition of 12-LOX in human blood PMNL assessed as remaining activity by measuring 12-HETE synthesis at 10 uM. The gist of the method: as §3

For test [6], the target named is T1, Polyunsaturated fatty acid 5-lipoxygenase. The test is described as follows: Inhibition of 5-LOX in A23187-stimulated human blood PMNL assessed as reduction in lipoxygenase products formation in presence of arachidonic acid pre-incubated for 15 mins followed by stimulation with A23187 for 10 mins by RP-HPLC based cell based assay. The gist of the method: as §2

Test [7] concerns the target T2, Polyunsaturated fatty acid 5-lipoxygenase (Homo sapiens). Description: Inhibition of 5-LOX in A23187-stimulated human blood PMNL assessed as remaining activity by measuring lipoxygenase products formation at 10 uM in presence of arachidonic acid pre-incubated for 15 mins followed by stimulation with A23187 for 10 mins by RP-HPLC based cell based assay. The gist of the method: as §2

The target is the same in test [8]. Description: Inhibition of 5-LOX in A23187-stimulated human blood PMNL assessed as remaining activity by measuring lipoxygenase products formation at 10 uM pre-incubated for 15 mins followed by stimulation with A23187 for 10 mins by RP-HPLC based cell based assay. The gist of the method:
as §2

Regarding `CCCCC1=C(OC)C(OC)=CC(=O)C1=O`, the IC50 was over 10000 nM in test [1], 2200 nM in test [2] and 5100 nM in test [6]. Besides, the Activity turned out to be 82.9% in test [3], 129% in test [4] and 85.8% in test [5].

On to `COC1=CC(=O)C(O)=C(C/C=C(\C)CCC=C(C)C)C1=O`, for which the IC50 in test [1] was over 10000 nM; in test [2], 4100 nM; in test [6] it was over 10000 nM. The Activity came out at 65.9% in test [7], 73.6% in test [3], 112% in test [4] and 101% in test [5].

As for `CCCCCCCCC1=C(O)C(=O)C=C(OC)C1=O`, the IC50 was 3000 nM in test [1], over 10000 nM in test [2] and over 10000 nM in test [6]. Also, the Activity came to 72.9% in test [7], 105% in test [4], 86.8% in test [5] and 73.5% in test [8].

As to `CCCCCCCCCCCCCCCC1=C(O)C(=O)C=C(O)C1=O`, the results for the IC50 in test [1], in test [2] and in test [6] were 230 nM, 4300 nM and over 10000 nM, respectively. Moreover, the Activity turned out to be 61.7% in test [7], 103% in test [4] and 87.7% in test [5].

As for `CCCCCCCCCCCCCCCC1=C(OC)C(OC)=CC(=O)C1=O`, the results for the half-inhibitory concentration (IC50) in test [1], in test [2] and in test [6] were 620 nM, over 10000 nM and over 10000 nM, respectively. For the same molecule, the Activity in test [7] came out at 66.8%; in test [4], 115%; in test [5], 88.9%; in test [8], 57.6%.

Turning to `CC(C)=CCC/C(C)=C/CC1=C(O)C(=O)C=C(O)C1=O`, the half-maximal inhibitory concentration (IC50) in test [1] is 1800 nM; in test [2] it was over 10000 nM; in test [6], over 10000 nM. The Activity in test [7] turned out to be 81.9%; in test [4], 92%; in test [5] it was 80.5%; in test [8], 114%.

Take `CCCCCCCCCCCCCCCCC1=C(O)C(=O)C=C(OC)C1=O`: the IC50 in test [1] is over 10000 nM; in test [2] it was 1000 nM; in test [6], 1100 nM. For the same molecule, the figures for the Activity in test [3], in test [4] and in test [5] were 60.1%, 119% and 138%, respectively.

In the case of `CCCCCCCCCCCCCCCCC1=C(OC)C(=O)C=C(OC)C1=O`, the IC50 was 1600 nM in test [1], over 10000 nM in test [2] and 3500 nM in test [6]. For the same molecule, the values for the Activity in test [4], in test [5] and in test [8] were 97.8%, 121% and 80.1%, respectively.

Consider `CCCCCCCCC1=C(O)C(=O)C=C(O)C1=O`, for which the concentration for half-maximal inhibition (IC50) was 380 nM in test [1], over 10000 nM in test [2] and over 10000 nM in test [6]. The Activity in test [7] worked out at 80.1%; in test [4], 88.9%; in test [5], 75.7%; in test [8], 53.5%.

Consider `CCCCC1=C(OC)C(=O)C=C(OC)C1=O`, for which the IC50 in test [1] was 3300 nM; in test [2], 3400 nM; in test [6], 7900 nM. Further, the Activity in test [4] and in test [5] was 103% throughout.

With `CCCCCCC1=C(OC)C(=O)C=C(OC)C1=O`, the figures for the IC50 in test [1], in test [2] and in test [6] were 2600 nM, 320 nM and 1400 nM, respectively. The Activity in test [4] is 101%; in test [5], 102%.

Consider `CCCCCCC1=C(O)C(=O)C=C(O)C1=O`, for which the 50% inhibitory concentration (IC50) is 4000 nM in test [1], over 10000 nM in test [2] and over 10000 nM in test [6]. Also, the Activity in test [7] came to 79.9%; in test [4], 89.8%; in test [5] it was 105%; in test [8] it was 134%.

Take `CCCCCCCCCCCCCCCC1=C(OC)C(=O)C=C(OC)C1=O`: the IC50 in test [1] worked out at 270 nM; in test [2], 390 nM; in test [6], 860 nM. Also, the values for the Activity in test [4] and in test [5] were 115% and 87.3%, respectively.

On to `CCCCCCCCCCCCCCCCC1=C(O)C(=O)C=C(O)C1=O`, for which the half-inhibitory concentration (IC50) in test [1] is 190 nM; in test [2] it was over 10000 nM; in test [6], over 10000 nM. Moreover, the Activity in test [7] came out at 80.5%; in test [4] it was 105%; in test [5], 117%; in test [8] it was 88%.

Take `CCCCCCCCCCCCC1=C(OC)C(=O)C=C(OC)C1=O`: the IC50 in test [1] was determined as 610 nM; in test [2] it was 630 nM; in test [6], 490 nM. Also, the Activity came to 127% in test [4] and 138% in test [5].

In the case of `CCCCCCCCCCCCCCC1=C(O)C(=O)C=C(OC)C1=O`, the figures for the IC50 in test [1], in test [2] and in test [6] were 420 nM, 270 nM and 490 nM, respectively. The Activity in test [4] is 116%; in test [5] it was 114%.

On to `CC(C)=CCC/C(C)=C/CC/C(C)=C/CC1=C(O)C(=O)C=C(O)C1=O`, for which the IC50 in test [1] was 2500 nM; in test [2], over 10000 nM; in test [6] it was over 10000 nM. The Activity turned out to be 66.6% in test [7], 95.2% in test [4], 78.3% in test [5] and 85.8% in test [8].
